Measurements from ChEMBL document CHEMBL1127648, “Synthesis of 2-piperazinylbenzothiazole and 2-piperazinylbenzoxazole derivatives with 5-HT3 antagonist and 5-HT4 agonist properties” (J Med Chem, 1994).

Experiments:
[1] = biological target: T1, Serotonin 1 (5-HT1) receptor (Rattus norvegicus, UniProt P28564+P30940+P19327+P28565); assay: Binding affinity towards 5-hydroxytryptamine 1 receptor using [3H]5-HT as radioligand; assay type: protein assay
In short: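 Rat cortex homogenized in 50 mM Tris-HCl and preincubated at 37 °C for 10 min. Membranes were resuspended with 0.1% ascorbic acid and 10 μM pargyline. Incubated with 0.3 nM [3H]-5-HT and varying test concentrations at 37 °C for 10 min, then filtered and counted by scintillation. IC50 is the mean of 4–6 experiments.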

[2] = biological target: T2, Serotonin 3 (5-HT3) receptor (Rattus norvegicus, UniProt P35563+Q9JJ16); assay: Inhibition of [3H]BRL-43694 binding to rat 5-hydroxytryptamine 3 receptor; assay type: protein-complex assay
T2 sequence (P35563 whole entry): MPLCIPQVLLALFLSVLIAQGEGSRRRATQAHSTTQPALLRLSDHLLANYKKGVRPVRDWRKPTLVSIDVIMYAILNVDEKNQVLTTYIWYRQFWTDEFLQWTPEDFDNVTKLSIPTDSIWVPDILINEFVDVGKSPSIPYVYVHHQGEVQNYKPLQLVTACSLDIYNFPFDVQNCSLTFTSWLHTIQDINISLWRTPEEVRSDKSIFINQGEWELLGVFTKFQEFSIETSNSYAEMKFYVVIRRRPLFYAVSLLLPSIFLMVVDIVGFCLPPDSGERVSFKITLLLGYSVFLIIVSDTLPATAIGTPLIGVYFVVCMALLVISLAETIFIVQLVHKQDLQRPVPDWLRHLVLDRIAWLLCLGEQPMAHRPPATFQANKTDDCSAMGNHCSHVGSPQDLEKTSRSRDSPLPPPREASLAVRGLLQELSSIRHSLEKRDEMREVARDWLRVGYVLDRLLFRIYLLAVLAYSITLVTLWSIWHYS
T2 sequence (Q9JJ16 whole entry): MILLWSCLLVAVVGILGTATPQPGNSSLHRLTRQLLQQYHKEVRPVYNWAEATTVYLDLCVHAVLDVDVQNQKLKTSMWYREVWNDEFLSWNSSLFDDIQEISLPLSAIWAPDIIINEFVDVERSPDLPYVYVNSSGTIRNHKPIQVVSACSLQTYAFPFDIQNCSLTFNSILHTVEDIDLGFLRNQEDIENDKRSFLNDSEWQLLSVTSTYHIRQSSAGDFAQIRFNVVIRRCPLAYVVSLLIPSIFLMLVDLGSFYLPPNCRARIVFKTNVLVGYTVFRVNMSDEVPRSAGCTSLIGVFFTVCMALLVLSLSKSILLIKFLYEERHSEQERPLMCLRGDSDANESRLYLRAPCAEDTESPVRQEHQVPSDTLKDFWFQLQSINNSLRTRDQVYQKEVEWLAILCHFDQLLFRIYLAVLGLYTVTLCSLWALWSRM

[3] = biological target: Serotonin 3 (5-HT3) receptor (Rattus norvegicus) (UniProt P35563+Q9JJ16); assay: Inhibition dose for 50 percent antagonism for 5-hydroxytryptamine 3 receptor in vivo in rats; assay type: functional, organism-based
In short: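 Male Sprague-Dawley rats (500–550 g) under urethane (1 g/kg ip), with heart rate taken from the carotid pressure signal. 5-HT 4 μg/kg iv bolus every 15 min elicited von Bezold-Jarisch bradycardia. […] ID50 by Litchfield-Wilcoxon.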

D(2) dopamine receptor = D(2) dopamine receptor (Rattus norvegicus, UniProt P61169); assay: Displacement of [3H]spiroperidol from D2 dopamine receptor
Cavia porcellus [4] = species on record: Cavia porcellus; assay: The compound was evaluated for the percentage inhibition in guinea pig ileum stimulated with 10 uM 5-HT and tested at fixed concentration of 10 uM; assay type: functional
In short: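 Guinea pig ileum in oxygenated physiological solution with 1 μM methysergide at 37 °C, isometric recording, 0.5 g resting tension. Response to 10 μM 5-HT set as 100%. After 30 min incubation with compound at 10 μM, 5-HT was re-added; response expressed as % of the previous 5-HT response.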

Cavia porcellus [5] = species on record: Cavia porcellus; assay: The compound was evaluated for the pA2 value that was estimated using 2-methyl-5-HT in five to seven different tissues in guinea pig ileum; assay type: functional; conditions: read-out: pA2 (converted)
In short: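 Guinea pig ileum in oxygenated physiological solution with 1 μM methysergide at 37 °C, isometric contractions at 0.5 g tension.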

Rattus norvegicus [6] = assay: The compound was evaluated for the percentage increase in gastric emptying for a dose of 10 mg/kg perorally in rat; assay type: functional, Stomach; conditions: route oral
In short: (§1)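 Wistar rats (160 ± 10 g) fasted overnight, dosed orally with vehicle or compound. After 60 min, gavage with 40 steel spheroids (1 mm) in 2 mL 3% carboxymethylcellulose. Killed by CO2 60 min later; spheroids left in the stomach were counted. Emptying is expressed as a percentage of paired controls.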

Rattus norvegicus [7] = species on record: Rattus norvegicus; assay: The compound was evaluated for the percentage inhibition in rat aorta stimulated with 30 uM 5-HT and tested at fixed concentration of 10 uM; assay type: functional
Rattus norvegicus [8] = assay: The compound was evaluated for the percentage increase in gastric emptying for a dose of 5 mg/kg perorally in rat; assay type: functional, Stomach; conditions: route oral; in short: as §1
Rattus norvegicus [9] = assay: The compound was evaluated for the percentage increase in gastric emptying for a dose of 7.5 mg/kg perorally in rat; assay type: functional, Stomach; conditions: route oral; in short: as §1
Rattus norvegicus [10] = species on record: Rattus norvegicus; assay: The compound was evaluated for the intrinsic activity in rat isolated esophageal tunica muscularis mucose; assay type: functional
In short: (§2)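 Inner smooth-muscle tube of rat oesophagus (external muscularis propria removed), held in Tyrode's solution at 37 °C, pH 7.4, aerated 95% O2/5% CO2, under 250 mg tension, equilibrated 60 min. Relaxation of carbachol-induced contraction measured from agonist concentration-effect curves. Means of 8 experiments (24 for 5-HT).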

Rattus norvegicus [11] = species on record: Rattus norvegicus; assay: The compound was evaluated for the value in rat isolated esophageal tunica muscularis mucose in rat; assay type: functional; in short: as §2
Rattus norvegicus [12] = species on record: Rattus norvegicus; assay: (§3) The compound was evaluated for the value in rat isolated esophageal tunica muscularis mucose; assay type: functional
In short: (§4)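 Rat oesophageal tunica muscularis mucosae was isolated by removing the muscularis propria. Strips were held in Tyrode's solution (pH 7.4) at 37 °C, aerated with 95% O2/5% CO2, under 250 mg tension, and equilibrated 60 min. Relaxation of carbachol-induced contraction was measured. Paired concentration-effect curves were run in the same preparation, first to 5-HT, then to the test agonist. ECR = IC40 test agonist/IC40 5-HT. Mean of 8 experiments.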

Rattus norvegicus [13] = species on record: Rattus norvegicus; assay: The compound was evaluated for pEC50 of 5-HT in rat isolated esophageal tunica muscularis mucose; conditions: in vitro
Rattus norvegicus [14] = assay: The compound was evaluated for the percentage increase in gastric emptying for a dose of 1 mg/kg perorally in rat; assay type: functional, Stomach; conditions: route oral; in short: as §1
Rattus norvegicus [15] = assay: The compound was evaluated for the percentage increase in gastric emptying for a dose of 10 mg/kg perorally in rat.; assay type: functional, Stomach; conditions: route oral; in short: as §1
Rattus norvegicus [16] = assay: The compound was evaluated for the percentage increase in gastric emptying for a dose of 5 mg/kg perorally in rat.; assay type: functional, Stomach; conditions: route oral; in short: as §1
Rattus norvegicus [17] = assay: The compound was evaluated for the percentage increase in gastric emptying for a dose of 7.5 mg/kg perorally in rat.; assay type: functional, Stomach; conditions: route oral; in short: as §1
[18] = The compound was evaluated for equipotent concentration ratio (ECR). whereECR = IC40 test agonist / IC40 5-HT; assay type: functional
In short: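 Rat oesophageal tunica muscularis mucosae precontracted with carbachol. Two concentration-effect curves were run in the same strip, first to 5-HT and then to 5-HT or the test agonist. […] Only paired experiments were used.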

Rattus norvegicus [19] = species on record: Rattus norvegicus; assay: Agonist potency in rat isolated esophageal tunica muscularis mucose.; assay type: functional; in short: as §2
Rattus norvegicus [20] = species on record: Rattus norvegicus; assay: as §3; parameters: species or system Esophagus muscularis mucosa; in short: as §4
Rattus norvegicus [21] = species on record: Rattus norvegicus; assay: Ability of compounds to relax oesophagus expressed as equipotent concentration ratio (ECR) where ECR = IC40 test agonist / IC40 5-HT; assay type: functional; in short: as §4
[22] = biological target: T1, Serotonin 1 (5-HT1) receptor; assay: The compound was evaluated for the binding affinity towards 5-hydroxytryptamine 1 using [3H]5-HT as radioligand; assay type: protein assay
In short: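 Membranes were resuspended with 0.1% ascorbic acid and 10 μM pargyline. Incubated with 0.3 nM [3H]-5-HT and varying test concentrations at 37 °C for 10 min, then filtered and counted by scintillation.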

Chain of D(2) dopamine receptor (P61169 whole entry): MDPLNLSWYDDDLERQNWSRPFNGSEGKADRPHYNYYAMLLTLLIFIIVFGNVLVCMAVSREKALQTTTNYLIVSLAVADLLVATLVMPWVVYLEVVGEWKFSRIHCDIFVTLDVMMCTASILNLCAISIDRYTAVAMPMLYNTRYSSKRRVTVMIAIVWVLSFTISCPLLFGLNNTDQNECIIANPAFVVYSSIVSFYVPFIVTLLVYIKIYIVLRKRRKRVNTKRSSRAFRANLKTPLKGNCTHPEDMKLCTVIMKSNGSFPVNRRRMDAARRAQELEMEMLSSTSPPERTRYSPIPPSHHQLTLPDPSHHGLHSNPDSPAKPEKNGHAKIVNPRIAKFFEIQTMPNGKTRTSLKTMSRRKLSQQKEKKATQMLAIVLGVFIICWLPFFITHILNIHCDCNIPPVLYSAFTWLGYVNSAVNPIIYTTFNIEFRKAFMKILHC

| Structure (SMILES) | IC50 [1] | IC50 [2] [µM] | IC50 (D(2) dopamine receptor) [µM] | Inhibition (Cavia porcellus [4]) [%] | Increase (Rattus norvegicus [6]) [%] | Inhibition (Rattus norvegicus [7]) [%] | other results |
| --- | --- | --- | --- | --- | --- | --- | --- |
| c1ccc(CN2CCN(c3nc4ccccc4s3)CC2)cc1 | > 0.00001 M | 0.033 | > 10 | 74.4 | 44.6 | 14.8 | ID50 [3]: 0.16 mg/kg; Kb (Cavia porcellus [5]): 0.501 µM |
| COc1cc(N)c(Cl)cc1C(=O)NC1CCN(CCCOc2ccc(F)cc2)CC1OC (stereo not given) [CISAPRIDE] |  |  |  | 98.1 | 67 |  | Kb (Cavia porcellus [5]): 0.001 µM; Increase (Rattus norvegicus [8]): 47.2%; Increase (Rattus norvegicus [9]): 59.5%; Intrinsic activity (Rattus norvegicus [10]): 0.92; EC50 (Rattus norvegicus [11]): 0.0589 µM |
| Oc1ccccc1N1CCN(c2nc3ccccc3s2)CC1 | > 10 µM | > 10 | > 10 | 40.8 | -14.2 | 49.3 |  |
| NCCc1c[nH]c2ccc(O)cc12 [SEROTONIN] |  |  |  |  |  |  | Intrinsic activity (Rattus norvegicus [12]): 1; pEC50 (Rattus norvegicus [13]): 7.91 |
| Cc1nccn1CC1CCc2c(c3ccccc3n2C)C1=O (stereo not given) [ONDANSETRON] |  |  |  |  |  |  | Increase (Rattus norvegicus [14]): 44.2% |
| Clc1cccc(N2CCN(c3nc4ccccc4s3)CC2)c1 | > 10 µM | > 10 | > 10 | -21.9 |  |  |  |
| c1ccc2oc(N3CCN(Cc4ccc5c(c4)OCO5)CC3)nc2c1 | > 10 µM | > 10 | > 10 | 55.8 | 23.1 | 19.4 |  |
| O=C(c1ccc(F)cc1)C1CCN(CCn2c(=O)[nH]c3ccccc3c2=O)CC1 [KETANSERIN] |  |  |  |  |  | 90 |  |
| c1ccc2sc(N3CCN(Cc4ccc5c(c4)OCO5)CC3)nc2c1 | > 10 µM | 0.95 | > 10 | 74.5 |  | 21.2 | ID50 [3]: 0.18 mg/kg; Kb (Cavia porcellus [5]): 0.316 µM; Increase (Rattus norvegicus [15]): 62.8%; Increase (Rattus norvegicus [16]): 45%; Increase (Rattus norvegicus [17]): 43.3%; Intrinsic activity (Rattus norvegicus [10]): 0.91; Ratio [18]: 22; EC50 (Rattus norvegicus [19]): 0.263 µM |
| COc1ccccc1N1CCN(c2nc3ccccc3o2)CC1 | > 10 µM | > 10 | > 10 | 25.6 |  | 14.7 |  |
| c1ccc(CN2CCN(c3nc4ccccc4o3)CC2)cc1 | > 10 µM | > 10 | > 10 | 48.8 | 15.1 | 21.9 |  |
| Cc1[nH]c2ccc(O)cc2c1CCN |  |  |  |  |  |  | CL (Rattus norvegicus [20]): 4.9%; Intrinsic activity (Rattus norvegicus [10]): 1; Ratio (Rattus norvegicus [21]): 643 |
| Oc1ccccc1N1CCN(c2nc3ccccc3o2)CC1 | > 10 µM | > 10 | > 10 | 46.1 | -30.2 | 29.1 |  |
| COc1ccccc1N1CCN(c2nc3ccccc3s2)CC1 | > 10 µM | > 10 | > 10 | 43 | -27.5 | 7.1 |  |
| CCN(CC)CCNC(=O)c1cc(Cl)c(N)cc1OC [METOCLOPRAMIDE] |  |  |  |  | 37.1 |  |  |
| CCOc1ccccc1N1CCN(c2nc3ccccc3s2)CC1 |  | > 10 | > 10 | -22.2 |  | 10.3 | IC50 [22]: > 10 µM |
